Data on 17 compounds can be found in ChEMBL document CHEMBL3297737, “Discovery of the first potent and orally available agonist of the orphan G-protein-coupled receptor 52” (J Med Chem, 2014).

The target in series [1] is T1, G-protein coupled receptor 52 (Homo sapiens, UniProt Q9Y2T5). The series can be described thus: Agonist activity at human GPR52 expressed in CHO cells assessed as cAMP production after 30 mins by Alphascreen assay relative to N-(2-Hydroxyethyl)-3-{2-[3-(trifluoromethyl)benzyl]-1-benzofuran-4-yl}benzamide. Format: functional, cell-based. (Cyclic AMP is a second messenger, typically raised through Gs and lowered through Gi signalling.)
T1 sequence (Q9Y2T5 whole entry): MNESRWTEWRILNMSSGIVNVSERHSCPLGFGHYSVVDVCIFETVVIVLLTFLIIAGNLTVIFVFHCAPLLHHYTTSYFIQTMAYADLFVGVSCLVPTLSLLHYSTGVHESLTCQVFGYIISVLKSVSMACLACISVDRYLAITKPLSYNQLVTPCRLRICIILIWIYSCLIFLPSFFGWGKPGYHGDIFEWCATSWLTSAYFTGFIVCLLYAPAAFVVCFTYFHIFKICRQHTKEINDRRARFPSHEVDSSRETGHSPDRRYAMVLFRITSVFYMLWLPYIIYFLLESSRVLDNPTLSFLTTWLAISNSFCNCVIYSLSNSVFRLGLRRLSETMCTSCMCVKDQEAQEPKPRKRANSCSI

Series [2] addresses T1, G-protein coupled receptor 52. The series can be described thus: Agonist activity at human GPR52 expressed in CHO cells assessed as cAMP production after 30 mins by Alphascreen assay. The class given is functional, cell-based.
The nature of series [3]: Cmax in mouse at 1 mg/kg, po administered via cassette dosing. Format: ADME, organism-based. The arrangement: dose 1 mg/kg, route oral. The following applies: in vivo. In a few lines: (§1)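 Mouse cassette dosing at 0.1 mg/kg iv and 1 mg/kg po. Plasma Cmax, AUC0–8h and oral bioavailability determined.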
Series [4] can be described thus: AUC (0 to 8 hrs) in mouse at 1 mg/kg, po administered via cassette dosing. Format: ADME, organism-based. The arrangement: time < 8 hr, dose 1 mg/kg, route oral. The following applies: plasma. In short, it runs like this:
as §1

Series [5] in a line: Oral bioavailability in mouse at 1 mg/kg administered via cassette dosing. The class given is ADME, organism-based. The following applies: in vivo. In short, it runs like this:
as §1

A short description of series [6]: Ratio of AUC from brain to plasma in mouse at 30 mg/kg, po. Format: ADME, organism-based. The arrangement: dose 30 mg/kg, route oral. The following applies: read-out: Ratio AUC. In a few lines:
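Brain/plasma AUC ratio determined in mice after oral administration of 30 mg/kg.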

Series [7] has as its target D(1A) dopamine receptor (Homo sapiens) (UniProt P21728). The series can be described thus: Agonist activity at human dopamine D1 receptor expressed in CHO cells. Format: cell-based. In short, it runs like this:
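cAMP production measured in CHO cells expressing human dopamine D1 receptor (DRD1). Mean ± SD, n = 4.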

For series [8] the target is unchanged. The series can be described thus: Agonist activity at dopamine D1 receptor (unknown origin).
For series [9], the target named is D(2) dopamine receptor (Homo sapiens) (UniProt P14416). Kind of series: Agonist activity at dopamine D2 receptor (unknown origin).
Chain of D(2) dopamine receptor (Homo sapiens) (P14416 whole entry): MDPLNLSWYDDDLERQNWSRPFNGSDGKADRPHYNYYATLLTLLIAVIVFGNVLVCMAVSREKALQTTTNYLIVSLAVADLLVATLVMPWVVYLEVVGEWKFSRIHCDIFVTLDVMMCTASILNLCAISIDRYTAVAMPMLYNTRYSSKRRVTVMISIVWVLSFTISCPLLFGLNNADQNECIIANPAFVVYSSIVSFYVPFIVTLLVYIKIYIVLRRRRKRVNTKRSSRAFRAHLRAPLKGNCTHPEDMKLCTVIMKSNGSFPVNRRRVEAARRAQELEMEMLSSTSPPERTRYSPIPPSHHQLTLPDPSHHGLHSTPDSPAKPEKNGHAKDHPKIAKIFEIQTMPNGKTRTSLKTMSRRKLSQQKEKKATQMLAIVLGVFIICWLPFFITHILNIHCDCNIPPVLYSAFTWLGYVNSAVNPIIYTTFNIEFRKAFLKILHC
Series [10] is filed under the species Homo sapiens. Kind of series: Agonist activity at 5HT2 receptor (unknown origin).
For series [11], the species on record is Homo sapiens. Kind of series: Agonist activity at AMPA receptor (unknown origin).
Series [12] has as its target Glutamate [NMDA] receptor (Homo sapiens) (UniProt Q05586+Q12879+Q13224+O15399+O60391+Q14957+Q8TCU5). Kind of series: Agonist activity at NMDA receptor (unknown origin).
The subject of series [13] is Mus musculus. The series can be described thus: Antipsychotic activity against methamphetamine-induced hyperlocomotion in po dosed ICR mouse administered 60 mins prior to methamphetamine challenge measured 150 mins post compound challenge. The class given is functional, organism-based. In short, it runs like this: (§2)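 Male ICR mice, 7–8 weeks old, each in its own cage. Locomotor activity monitored. Compound given orally (1–30 mg/kg) after 60 min habituation. Methamphetamine 2 mg/kg sc injected 60 min later. Activity counts recorded for 150 min after compound dosing. n = 6–7 per group. Williams test versus vehicle + methamphetamine.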

Series [14] deals with Mus musculus. Kind of series: Toxicity in ICR mouse assessed as cataleptogenic effect at 100 mg/kg, po after 1 to 2 hrs. Format: organism-based. The arrangement: dose 100 mg/kg, route oral. The note with it: in vivo. In a few lines:
(§3)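 Male ICR mice, 6–7 weeks old, dosed orally (10–100 mg/kg). Tested 1 and 2 h post-dose by placing forepaws on a steel bar, hind legs on the surface. Time holding immobile posture recorded, capped at 30 s. Three trials averaged per mouse. n = 6 per group. Williams test versus vehicle.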

The test system of series [15] is Mus musculus. Kind of series: Toxicity in ICR mouse assessed as extrapyramidal side effects at 100 mg/kg, po after 1 to 2 hrs. Format: organism-based. Also noted: dose 100 mg/kg, route oral. The note with it: in vivo. In a few lines:
as §3

The subject of series [16] is Mus musculus. The series can be described thus: Antipsychotic activity against methamphetamine-induced hyperlocomotion in ICR mouse at 3 mg/kg, po administered 60 mins prior to methamphetamine challenge measured 150 mins post compound challenge. Format: functional, organism-based. Also noted: dose 3 mg/kg. In a few lines:
as §2

Series [17] has as its target T1, G-protein coupled receptor 52. The series can be described thus: Agonist activity at human GPR52 expressed in CHO cells assessed as cAMP production at 10 uM after 30 mins by Alphascreen assay. Format: functional, cell-based.
The target is the same in series [18]. Kind of series: Agonist activity at GPR52 (unknown origin).
Series [19] has the same target. Kind of series: Agonist activity at GPR52 (unknown origin) relative to control.

One may read the Emax as the maximal effect, on the per cent scale that the assay sets. Usually EC50 stands for the concentration giving half of the maximal effect. A word on the Cmax: it is the peak of the concentration-time curve. The term AUC(0-t) denotes exposure summed from dosing to a finite time, without extrapolation to infinity. Usually bioavailability stands for the share of a dose that reaches the circulation, judged against a reference dose that is usually intravenous.

The source made the active and inactive calls. No cut-off for these calls is given here.

Chain of D(1A) dopamine receptor (Homo sapiens) (P21728 whole entry): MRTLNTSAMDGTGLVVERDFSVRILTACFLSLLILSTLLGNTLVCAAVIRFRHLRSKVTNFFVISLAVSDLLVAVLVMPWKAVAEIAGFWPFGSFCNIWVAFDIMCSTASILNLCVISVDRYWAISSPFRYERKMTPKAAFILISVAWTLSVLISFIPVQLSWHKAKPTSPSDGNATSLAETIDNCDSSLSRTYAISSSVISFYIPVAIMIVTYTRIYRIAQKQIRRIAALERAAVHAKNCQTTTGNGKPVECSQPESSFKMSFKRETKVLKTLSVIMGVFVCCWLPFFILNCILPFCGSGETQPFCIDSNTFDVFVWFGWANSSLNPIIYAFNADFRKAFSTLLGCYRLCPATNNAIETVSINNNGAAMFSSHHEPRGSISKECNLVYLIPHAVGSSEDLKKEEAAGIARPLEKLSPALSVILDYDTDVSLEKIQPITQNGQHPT

Regarding `O=C(NCCO)c1cccc(-c2cccc3nn(Cc4cccc(C(F)(F)F)c4)cc23)c1`, the Emax in [1] came to 79.1%. For the same compound, the concentration for a half-maximal effect (EC50) in series [2] was 38.9 nM.
Regarding `COCCNC(=O)c1cccc(-c2cccc3cc(Cc4cc(F)cc(Cl)c4)sc23)c1`, in series [1], the Emax turned out to be 79.8%. In [2], the EC50 is 29.5 nM. Also, the Cmax in series [3] stood at 108 ng/mL. The AUC(0-t) at 8 h in [4] is 614 ng·h/mL. Further, the bioavailability in [5] came out at 73%. The Kp in series [6] worked out at 0.94. Also, the result (in series [7]; in [8]; in series [9]; in the series listed under Homo sapiens [10]; in the series listed under Homo sapiens [11]; in series [12]) was inactive. The Activity result was “Dose-dependent effect” with Mus musculus [13], “Non-toxic” with Mus musculus [14] and “Non-toxic” in the series on Mus musculus [15]. For the same compound, in the series on Mus musculus [16], the outcome was Active.
With `Cc1c(Cc2cccc(C(F)(F)F)c2)oc2cccc(-c3cccc(C(=O)NCCO)c3)c12`, the EC50 in series [2] was above 10000 nM. In addition, in [17], the Activity was 20%.
As for `Cc1c(Cc2cccc(C(F)(F)F)c2)oc2c(-c3cccc(C(=O)NCCO)c3)cccc12`, the Emax in [1] was found to be 71.5%. Moreover, the EC50 in [2] is 81.3 nM.
The corresponding values for `NC(=O)CNC(=O)c1cccc(-c2cccc3cc(Cc4cccc(C(F)(F)F)c4)sc23)c1` are 102% and 55 nM.
Turning to `COc1ccc(-c2ccnc(NCCc3ccc(OC)c(OC)c3)n2)cc1`, the EC50 in series [2] was above 10000 nM. Further, the Activity in series [17] came to 33%.
As to `O=C(NCCO)c1cccc(-c2cccc3cn(Cc4cccc(C(F)(F)F)c4)nc23)c1`, the Emax in series [1] worked out at 69.7%. The EC50 in [2] was 64.6 nM.
With `O=C(NCCO)c1cccc(-c2cccc3cc(Cc4cccc(C(F)(F)F)c4)sc23)c1`, in series [1], the Emax came to 79.6%. Further, in series [2], the EC50 is 37.2 nM.
In the case of `NC(=O)CNC(=O)c1cccc(-c2ccc(F)c3cc(Cc4cccc(C(F)(F)F)c4)sc23)c1`, the Emax in series [1] turned out to be 107%. Further, the EC50 in series [2] was 83.2 nM.
In the case of `O=C(NCCO)c1cccc(-c2cccc3sc(Cc4cccc(C(F)(F)F)c4)cc23)c1`, the Emax in series [1] was found to be 68.6%. Also, the EC50 in [2] is 38 nM.
With `O=C(NCCO)c1cccc(-c2cccc(OCCc3cc(F)cc(Cl)c3)n2)c1`, in series [18], the EC50 was 347 nM. Besides, the maximal response (Emax) in series [19] came to 79%.
For `O=C(NCCO)c1cccc(-c2cccc3cc(Cc4cccc(C(F)(F)F)c4)oc23)c1`, the Emax in [1] turned out to be 74.8%. In addition, in series [2], the EC50 is 34.7 nM.
In the case of `O=C(NCCO)c1cccc(-c2cccc3c2OC(Cc2cccc(C(F)(F)F)c2)C3)c1` (racemic), in [1], the Emax came to 56.1%. Also, in [2], the 50% effective concentration (EC50) was 209 nM.
`O=C(NCCO)c1cccc(-c2cccc(OCCc3cccc(C(F)(F)F)c3)n2)c1` showed an EC50 in [18] of 646 nM. Further, in series [19], the maximum response (Emax) worked out at 73.1%.
Regarding `O=C(NCCO)c1cccc(-c2cccc3oc(Cc4cccc(C(F)(F)F)c4)cc23)c1`, the Emax in series [1] came out at 85.7%. Also, the EC50 in [2] is 28.2 nM.
With `O=C(NCCO)c1cccc(-c2cccc3c2CC(Cc2cccc(C(F)(F)F)c2)O3)c1` (racemic), the Emax in series [1] was 45.9%. Further, the 50% effective concentration (EC50) in series [2] is 646 nM.
On to `COCCNC(=O)c1cccc(-c2cccc3cc(Cc4cccc(C(F)(F)F)c4)sc23)c1`, for which the Emax in [1] came out at 85%. In [2], the concentration giving a half-maximal response (EC50) is 42.7 nM.
